Here are results for 33 compounds from ChEMBL document CHEMBL4706578, “New one-pot synthesis of anti-tuberculosis compounds inspired on isoniazid” (Eur J Med Chem, 2020).

Converted amounts (≈) assume the structure as drawn. A value given as a limit tells only on which side of the number the result lay.

The subject of data set [1] is Mycobacterium tuberculosis. The data set can be described thus: Antitubercular activity against Mycobacterium tuberculosis H37Rv assessed as inhibition of microbial growth incubated by measuring turbidity for 5 days by serial microdilution based colorimetric assay. It counts as functional. The settings on record: 120 h, dose 20 µM, time 5 day. A digest of the protocol: (§1)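 Strains grown in Middlebrook 7H9 with ADS (BSA, dextrose, NaCl) and 1% glycerol. Compounds from 40 mM DMSO stocks were two-fold serially diluted in plate broth. Inoculum was a 1/25 dilution of a mid-log culture at McFarland 1.0, about 10⁶ CFU/well. Plates sealed and held 5 days at 37 °C. MIC is the lowest concentration with no visible turbidity. Rifampicin was the control drug.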
For orientation: Dilution methods test growth across graded concentrations, often in twofold steps.

The subject of data set [2] is Mycobacterium tuberculosis. Kind of data set: Antimycobacterial activity against Mycobacterium tuberculosis InhA-OE strain assessed as inhibition of microbial growth at 20 uM incubated for 5 days by serial microdilution based colorimetric assay. It counts as functional. The following applies: 120 h, time 5 day.
A short description of data set [3]: Cytotoxicity against African green monkey Vero E6 cells assessed as reduction in cell viability incubated for 48 hrs by neutral red assay. It counts as cell-based. The settings on record: Chlorocebus aethiops. In a few lines:
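Vero kidney […] were seeded at 25,000 cells/well and allowed 24 h before compound was added, then incubated 48 h. Viable cells were read by neutral red uptake. IC50 was taken from log plots of growth inhibition versus concentration. Doxorubicin was the positive control and DMSO the vehicle control.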

Data set [4] can be described thus: Selectivity index, ratio of CC50 for african green monkey Vero cells to MIC for Mycobacterium tuberculosis H37Rv. It counts as toxicity. The following applies: read-out: Selectivity Index.
Data set [5] has as its system Mycobacterium tuberculosis. The data set can be described thus: Antitubercular activity against Mycobacterium tuberculosis H37Rv. It counts as functional. A digest of the protocol: as §1
Data set [6] relates to Mycobacterium tuberculosis. The data set can be described thus: Antitubercular activity against Mycobacterium tuberculosis H37Rv under aerobic condition. It counts as functional.
The subject of data set [7] is Mycobacterium tuberculosis. Kind of data set: Antitubercular activity against Mycobacterium tuberculosis H37Rv under anerobic condition. It counts as functional.

Broadly, the MIC is the lowest concentration found to suppress growth. Turning to `COC(=O)/C=C/N(/N=C/c1ccc(-c2ccccc2)cc1)S(=O)(=O)c1ccc(C)cc1`, in data set [1], the minimum inhibitory concentration (MIC) is above 20 µM. Still for that read-out and setting: to `COC(=O)/C=C\N(/N=C/c1ccc(OC)c(OC)c1)S(=O)(=O)c1ccc(C)cc1` belongs above 20 µM.

For `COC(=O)/C=C\N(/N=C/c1ccccc1C(F)(F)F)S(=O)(=O)c1ccc(C)cc1`, the minimum inhibitory concentration (MIC) in data set [1] was above 20 µM. Same read-out and setting: to `COC(=O)/C=C\N(/N=C/C1=CC2CC(C1)C2(C)C)S(=O)(=O)c1ccc(C)cc1` (stereo not drawn) belongs above 20 µM; to `COC(=O)/C=C\N(/N=C/C1=CCCCC1)S(=O)(=O)c1ccc(C)cc1`, above 20 µM. Regarding `COC(=O)/C=C/N(/N=C/C=C(C)C)S(=O)(=O)c1ccc(C)cc1`, the minimum inhibitory concentration (MIC) in data set [2] came out at 10 µM; in data set [1] it was 5 µM. Usually IC50 stands for the concentration that inhibits the measured activity by half. Consider `COC(=O)/C=C/N(/N=C/c1ccc2ccccc2c1)S(=O)(=O)c1ccc(C)cc1`, for which the MIC stood at 2.5 µM in data set [2] and 1.25 µM in data set [1]. In addition, the concentration for half-maximal inhibition (IC50) in data set [3] is above 11.6 µM. In data set [4], the selectivity ratio is 9.28. `O=C(N/N=C\c1ccco1)c1cc(C23CC4CC(CC(C4)C2)C3)c2ccccc2n1` returned an MIC in data set [5] of 3.12 mg/L (≈ 7.81 µM).

Regarding `C/C=C/C=C/C=N/N(/C=C/C(=O)OC)S(=O)(=O)c1ccc(C)cc1`, the values for the minimal inhibitory concentration (MIC) in data set [2] and in data set [1] were 10 µM and 5 µM, respectively. For `COC(=O)/C=C/N(/N=C/c1ccccc1C(F)(F)F)S(=O)(=O)c1ccc(C)cc1`, the MIC in data set [1] was determined as 20 µM. Still for that read-out and setting: to `COC(=O)/C=C\N(/N=C/C=C/c1ccc(OC)cc1)S(=O)(=O)c1ccc(C)cc1` belongs above 20 µM. Turning to `CO[C@H]1/C=C/O[C@@]2(C)Oc3c(C)c(O)c4c(O)c(c(/C=N/N5CCN(C)CC5)c(O)c4c3C2=O)NC(=O)/C(C)=C\C=C\[C@H](C)[C@H](O)[C@@H](C)[C@@H](O)[C@@H](C)[C@H](OC(C)=O)[C@@H]1C` [RIFAMPIN], in data set [1], the MIC is 0.3 µM. Consider `COC(=O)/C=C/N(/N=C/c1ccco1)S(=O)(=O)c1ccc(C)cc1`, for which the MIC amounted to 10 µM in data set [2] and 5 µM in data set [1]. The like results for `NNC(=O)c1ccncc1` [ISONIAZID] were, in that order, above 7.3 µM and 0.36 µM. For orientation: IC90 means the concentration at which the effect reaches the 90% level. As to `Cc1cc(C)nc(NNC(=O)c2ccccn2)n1`, the IC90 in data set [6] is 1.51 mg/L (≈ 6.21 µM); in data set [7], 2.02 mg/L (≈ 8.3 µM). It took 6.08 mg/L (≈ 25 µM) to inhibit growth in data set [5] (MIC). In the case of `COC(=O)/C=C\N(/N=C/c1ccccc1)S(=O)(=O)c1ccc(C)cc1`, the MIC in data set [1] was 20 µM. Same read-out and setting: under `COC(=O)/C=C/N(/N=C/c1ccc([N+](=O)[O-])cc1)S(=O)(=O)c1ccc(C)cc1` stands above 20 µM. In the case of `COC(=O)/C=C/N(/N=C/c1ccccc1OC)S(=O)(=O)c1ccc(C)cc1`, the MIC in data set [2] amounted to 5 µM; in data set [1] it was 1.25 µM. Further, the half-inhibitory concentration (IC50) in data set [3] was above 12.2 µM. The selectivity ratio in data set [4] was found to be 9.76. Take `COC(=O)/C=C/N(/N=C/c1ccc[nH]1)S(=O)(=O)c1ccc(C)cc1`: the MIC in data set [1] is above 20 µM. Take `COC(=O)/C=C/N(/N=C/C1=CC2CC(C1)C2(C)C)S(=O)(=O)c1ccc(C)cc1` (stereo not drawn): in data set [1], the MIC was above 20 µM. On the same count and under the same terms, to `COC(=O)/C=C\N(/N=C/c1ccc(-c2ccccc2)cc1)S(=O)(=O)c1ccc(C)cc1` belongs above 20 µM. As to `COC(=O)/C=C\N(/N=C/c1ccc2ccccc2c1)S(=O)(=O)c1ccc(C)cc1`, in data set [1], the minimal inhibitory concentration (MIC) worked out at 20 µM.

With `COC(=O)/C=C\N(/N=C/c1ccc[nH]1)S(=O)(=O)c1ccc(C)cc1`, in data set [1], the MIC is above 20 µM. On the same count and under the same terms, under `COC(=O)/C=C\N(/N=C/c1ccc([N+](=O)[O-])cc1)S(=O)(=O)c1ccc(C)cc1` stands above 20 µM; under `COC(=O)/C=C/N(/N=C/C1=CCCCC1)S(=O)(=O)c1ccc(C)cc1`, 10 µM; under `COC(=O)/C=C\N(/N=C/c1ccco1)S(=O)(=O)c1ccc(C)cc1`, 20 µM.

As for `COC(=O)/C=C\N(/N=C/c1ccc(Br)cc1)S(=O)(=O)c1ccc(C)cc1`, the minimal inhibitory concentration (MIC) in data set [1] was above 20 µM. Consider `COC(=O)/C=C/N(/N=C/C=C/c1ccc(OC)cc1)S(=O)(=O)c1ccc(C)cc1`, for which, in data set [1], the minimum inhibitory concentration (MIC) amounted to 10 µM.

With `C/C=C/C=C/C=N/N(/C=C\C(=O)OC)S(=O)(=O)c1ccc(C)cc1`, in data set [1], the MIC was 20 µM. Turning to `COC(=O)/C=C\N(/N=C/c1ccccc1OC)S(=O)(=O)c1ccc(C)cc1`, the minimal inhibitory concentration (MIC) in data set [1] was above 20 µM. For the compound `COC(=O)/C=C/N(/N=C/c1ccc(OC)c(OC)c1)S(=O)(=O)c1ccc(C)cc1`, in data set [1], the MIC was above 20 µM. For `COC(=O)/C=C/N(/N=C/c1ccccc1)S(=O)(=O)c1ccc(C)cc1`, the values for the MIC in data set [2] and in data set [1] were 2.5 µM and 1.25 µM, respectively. Further, the IC50 in data set [3] is above 13.3 µM. The selectivity ratio in data set [4] worked out at 10.6. Regarding `COC(=O)/C=C/N(/N=C/c1ccc(Br)cc1)S(=O)(=O)c1ccc(C)cc1`, in data set [1], the MIC is above 20 µM.
